The target of series [1] is T1, ATP-dependent translocase ABCB1 (Homo sapiens, UniProt P08183). In words: Inhibition of P-glycoprotein. The method, boiled down:
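Rhodamine 123 uptake in L5178YvMDR mouse T-lymphoma cells and the parental line, 2 × 10⁶ cells/mL in serum-free McCoy's 5A. Compound preincubated 10 min at room temperature, then rhodamine 123 (5.2 µM final) added for 20 min at 37 °C. Cells washed twice in PBS and 1 × 10⁴ cells read by flow cytometry. IC50 taken from sigmoidal curve of fluorescence activity ratio versus concentration. Mean of two determinations.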

For series [2], the target named is T1, ATP-dependent translocase ABCB1. In words: Ratio of rhodamine123 uptake in MDR1 transfected cells vs parental L5178Y cells at 30 uM. The following applies: mouse. The class given is functional, cell-based. The method, boiled down: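 Fluorescence activity ratio at 30 µM compound. L5178Y parental and L5178YvMDR cells (2 × 10⁶/mL, serum-free McCoy's 5A) preincubated 10 min at room temperature with compound, then rhodamine 123 (5.2 µM final) added for 20 min at 37 °C. After two PBS washes, 1 × 10⁴ cells read by flow cytometry. Ratio calculated from uptake in treated versus untreated control cells. Mean of two determinations.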

Another series relates to L5178Y. Kind of series: Cytotoxicity against mouse L5178Y cell line. The class given is functional, cell-based. The method, boiled down: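 MTT assay on L5178Y mouse T-lymphoma parental cells or the L5178YvMDR (mdr1-transfected) subline. Compound-treated cells cultured 48 h at 37 °C under 5% CO2. MTT added (0.5 mg/mL final) for another 4 h at 37 °C. Formazan dissolved in 10% SDS in 0.01 M HCl overnight, then absorbance read. Absorbance corrected for cell control and compound, IC50 taken from sigmoidal curve. Mean of two determinations.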

Some results are limits rather than exact numbers.

T1 sequence (P08183 whole entry): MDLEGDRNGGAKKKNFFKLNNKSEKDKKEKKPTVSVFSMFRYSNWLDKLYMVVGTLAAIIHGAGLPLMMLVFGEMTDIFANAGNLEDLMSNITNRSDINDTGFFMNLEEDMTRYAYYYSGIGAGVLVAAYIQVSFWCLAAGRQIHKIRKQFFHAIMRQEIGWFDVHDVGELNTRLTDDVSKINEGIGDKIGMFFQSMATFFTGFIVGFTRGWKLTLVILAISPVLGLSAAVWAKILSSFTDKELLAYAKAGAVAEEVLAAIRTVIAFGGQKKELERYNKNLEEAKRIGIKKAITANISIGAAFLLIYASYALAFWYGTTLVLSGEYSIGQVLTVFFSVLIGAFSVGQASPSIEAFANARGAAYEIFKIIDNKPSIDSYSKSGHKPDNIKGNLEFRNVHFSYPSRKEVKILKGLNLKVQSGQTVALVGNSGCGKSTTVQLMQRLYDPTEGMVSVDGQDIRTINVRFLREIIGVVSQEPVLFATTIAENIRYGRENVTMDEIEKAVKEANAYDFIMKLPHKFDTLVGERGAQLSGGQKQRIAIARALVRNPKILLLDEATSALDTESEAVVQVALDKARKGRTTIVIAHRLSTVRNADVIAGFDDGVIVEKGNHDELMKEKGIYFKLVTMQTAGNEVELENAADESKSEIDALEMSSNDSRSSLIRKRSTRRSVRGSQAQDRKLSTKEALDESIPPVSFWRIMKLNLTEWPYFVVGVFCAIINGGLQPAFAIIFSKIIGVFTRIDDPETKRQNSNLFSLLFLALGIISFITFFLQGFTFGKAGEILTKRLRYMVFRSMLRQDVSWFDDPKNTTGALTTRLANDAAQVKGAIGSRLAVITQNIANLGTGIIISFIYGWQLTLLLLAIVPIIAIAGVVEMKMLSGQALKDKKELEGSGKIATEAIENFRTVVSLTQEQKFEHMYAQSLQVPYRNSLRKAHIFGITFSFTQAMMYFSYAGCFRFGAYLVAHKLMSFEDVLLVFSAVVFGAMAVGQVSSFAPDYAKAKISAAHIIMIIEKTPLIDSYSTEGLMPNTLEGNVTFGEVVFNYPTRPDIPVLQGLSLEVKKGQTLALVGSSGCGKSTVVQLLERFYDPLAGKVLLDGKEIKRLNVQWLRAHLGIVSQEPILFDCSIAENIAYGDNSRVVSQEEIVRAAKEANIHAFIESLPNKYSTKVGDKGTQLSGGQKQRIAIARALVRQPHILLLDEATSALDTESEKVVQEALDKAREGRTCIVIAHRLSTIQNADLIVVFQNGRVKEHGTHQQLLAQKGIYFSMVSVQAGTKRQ

`COC(=O)N1C2C3C4N(C(=O)OC)C5C(C1[C@]5(CO)[C@H]3c1ccccc1)[C@@H](c1ccccc1)[C@@]24CO`: the IC50 in series [1] worked out at 3.8 µM. Besides, the Ratio in series [2] is listed as 21.6.
For `O=C(Oc1ccccc1)N1C2C3C4N(C(=O)Oc5ccccc5)C5C(C1[C@]5(CO)[C@H]3c1ccccc1)[C@@H](c1ccccc1)[C@@]24CO`, the values for the half-maximal inhibitory concentration (IC50) (in series [1]; in the series on L5178Y) were below 1 µM and 12.7 µM, respectively. In addition, the Ratio in series [2] was found to be 30.8.
`CC(C)(C)OC(=O)N1C2C3C4N(C(=O)OC(C)(C)C)C5C(C1[C@]5(CO)[C@H]3c1ccccc1)[C@@H](c1ccccc1)[C@@]24CO`: the values for the IC50 (in series [1]; in the series with L5178Y) were 6.1 µM and 2.5 µM, respectively. In addition, in series [2], the Ratio stood at 33.
On the same counts, the results for `OC[C@]12C3C4C1N(Cc1ccccc1)C1C(C(N3Cc3ccccc3)[C@]1(CO)[C@H]4c1ccccc1)[C@H]2c1ccccc1` are below 1 µM, 11.9 µM and 26.5.
The like results for `CN1C2C3C4N(C)C5C(C1[C@]5(CO)[C@H]3c1ccccc1)[C@@H](c1ccccc1)[C@@]24CO` were, in that order, 17.6 µM, 7.1 µM and 34.3.

As usually defined, the IC50 is the point on the concentration scale where inhibition reaches its midpoint.

These data come from ChEMBL document CHEMBL1147656, “Biological evaluation of bishydroxymethyl-substituted cage dimeric 1,4-dihydropyridines as a novel class of p-glycoprotein modulating agents in cancer cells” (J Med Chem, 2006).
